Results from different studies.
Organism: Leishmania donovani
Effect on: parasite growth

`c1ccc(CN2CCN(c3nc(-c4ccccn4)nc4ccccc34)CC2)cc1` has an IC50 of 2600 nM (imaging; THP-1; intracellular, amastigote).
`COc1ccccc1-c1n[nH]c2nc(NC3CCN(C(=O)Cc4ccc(OCCOCCNC(=O)OC(C)(C)C)cc4)CC3)ncc12` has an EC50 of 4200 nM (amastigote).
`CCCCCCCCCCCCCCCCOP(=O)([O-])OCC[N+](C)(C)C` gave an inhibition of 100% (resazurin; 50 µM; 72 h; promastigote).
`N=C(N)c1ccc(OCCCCCOc2ccc(C(=N)N)cc2)cc1` has an IC90 of 8.77 µg/mL (resazurin; 72 h; promastigote).
With `C[C@@H]1[C@H](O)[C@@H](C)/C=C/C=C/C=C/C=C/C=C/C=C/C=C/[C@H](O[C@@H]2O[C@H](C)[C@@H](O)[C@H](N)[C@@H]2O)C[C@@H]2O[C@](O)(C[C@@H](O)C[C@@H](O)[C@H](O)CC[C@@H](O)C[C@@H](O)CC(=O)O[C@H]1C)C[C@H](O)[C@H]2C(=O)O` the IC90 was 1800 nM (MTT; 48 h; amastigote).
`c1ccc(-c2nc(N3CCCC3)c3ccccc3n2)nc1` has an IC50 of 2500 nM (THP-1; intracellular, amastigote).
For `COc1ccccc1-c1n[nH]c2nc(N[C@H]3CC[C@H](NS(=O)(=O)CCCOCCOCCNC(=O)OC(C)(C)C)CC3)ncc12`, the EC50 was 1360 nM (amastigote).
`N=C(N)c1ccc(OCCCCCOc2ccc(C(=N)N)cc2)cc1` gave an IC50 of 1 µg/mL (resazurin; promastigote).
With `COc1ccccc1-c1n[nH]c2nc(N[C@H]3CC[C@H](NS(=O)(=O)CCCOCCOCCN)CC3)ncc12` the EC50 was 24700 nM (THP-1; intracellular, amastigote).
`CCCCCCCC/C=C\CCCCCCCCCCCCOP(=O)([O-])OCC[N+](C)(C)C` has an inhibition of 106% (resazurin; 25 µM; 72 h; promastigote).
With `COc1cc(NC(C)CCCNC(=S)NCCCC(C)Nc2cc(OC)cc3cccnc23)c2ncccc2c1.Cl.Cl` (stereo not drawn) the IC90 was 20 to 31 µg/mL (resazurin; promastigote).
`COc1ccccc1-c1n[nH]c2nc(NC3CCN(C(=O)Cc4ccc(OCCOCCN)cc4)CC3)ncc12` gave an EC50 of 26700 nM (THP-1; intracellular, amastigote).
